Reference: ChEMBL document CHEMBL1123913, “Discovery and anticonvulsant activity of the potent metabolic inhibitor 4-amino-N-(2,6-dimethylphenyl)-3,5-dimethylbenzamide” (1987)
Calls of active or inactive are those of the source. The rule behind the calls is not given here.

Assays:
Mus musculus [1] = experiment: Plasma concentration was determined after 120 min of oral administration in mice; assay type: functional, organism-based
How it was run: (§1)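 Three groups of two mice dosed orally at 1.7, 3.5 or 5.6 mg/kg, suspended in 5% acacia. Blood taken by cardiac puncture under methoxyfluorane into heparin, plasma stored at −30 °C. Parent and N-acetyl metabolite measured by C18 HPLC with absorbance detection against plasma standards of 50–2000 ng/mL. Detection limit 25 ng/mL. Mean ± SEM.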

Mus musculus [2] = experiment: Plasma concentration was determined after 30 min of oral administration in mice; assay type: functional, organism-based; how it was run: as §1
Mus musculus [3] = experiment: Plasma concentration was determined after 60 min of oral administration in mice; assay type: functional, organism-based; how it was run: as §1
Mus musculus [4] = experiment: Antagonistic activity against MES (Maximal Electroshock)-induced seizures after oral administration to mice; assay type: functional
How it was run: (§2)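 Fasted (90 min) mice dosed orally with a range of doses as suspension in 5% acacia/water. Electroshock 40 mA, 0.1 s, ac, via corneal electrodes at the time of peak effect, using at least four doses, 12 mice per dose. ED50 for prevention of tonic-extensor convulsions by Litchfield–Wilcoxon, with 95% confidence limits.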

Mus musculus [5] = organism: Mus musculus; experiment: Ataxia or neurological deficit was measured as horizontal screen test(HS) in mice; assay type: functional
How it was run: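 Male CF1 mice (20–25 g), fasted 90 min, given oral doses as suspension in 5% acacia/water, then placed on a 13 cm × 13 cm wire screen. Retested at the time of peak effect with at least four doses and 12 mice per dose. ED50 by Litchfield–Wilcoxon, with 95% confidence limits.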

Mus musculus [6] = experiment: Time taken for peak anticonvulsant effect(TPE) was measured by oral administration to mice; assay type: functional
How it was run: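 Fasted mice, four per group, given a range of oral doses in 5% acacia/water. Challenged with corneal electroshock (40 mA, 0.1 s, ac) at 0.5, 1, 2, 3 and 4 h after dosing to find the time of peak anticonvulsant effect.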

Mus musculus [7] = experiment: Antagonistic activity against MES(Maximal Electroshock)-induced seizures after oral administration to mice; assay type: functional; how it was run: as §2
Mus musculus [8] = experiment: Ataxia or neurological deficit was measured as horizontal screen test(HS) in mice at a dose of 160 mg/kg; NA means Not active; assay type: functional, organism-based; parameters: dose 160 mg/kg
Mus musculus [9] = experiment: Plasma concentration was determined after 240 min of oral administration in mice; assay type: functional, organism-based; how it was run: as §1
Mus musculus [10] = experiment: Plasma concentration was determined after 360 min of oral administration in mice; assay type: functional, organism-based; how it was run: as §1
Mus musculus [11] = experiment: Effect on Hexobarbitol-Induced sleeping time in mice at a dose of 0 mg/kg peroral administration; assay type: functional; settings: route oral
How it was run: (§3)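 Groups of 10 fasted mice dosed orally in 5% acacia/water. Hexobarbital 100 mg/kg ip, solubilized with stoichiometric NaOH, given 0.5 h later. Sleeping time is loss of righting reflex, to the nearest minute. Reported as mean ± SEM and percent increase over hexobarbital control.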

Mus musculus [12] = experiment: Effect on Hexobarbitol-Induced sleeping time in mice at a dose of 1.6 mg/kg peroral administration; assay type: functional; settings: route oral; how it was run: as §3
Mus musculus [13] = experiment: Effect on Hexobarbitol-Induced sleeping time in mice at a dose of 12.8 mg/kg peroral administration; assay type: functional; settings: route oral; how it was run: as §3
Mus musculus [14] = experiment: Effect on Hexobarbitol-Induced sleeping time in mice at a dose of 3.2 mg/kg peroral administration; assay type: functional; settings: route oral; how it was run: as §3
Mus musculus [15] = experiment: Effect on Hexobarbitol-Induced sleeping time in mice at a dose of 6.4 mg/kg peroral administration; assay type: functional; settings: route oral; how it was run: as §3
[16] = Protective index (HS ED50/MES ED50) after oral administration in mice; assay type: functional
How it was run: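 Ratio of the horizontal-screen ED50 to the MES ED50. Both come from oral dosing of fasted mice in 5% acacia/water at the time of peak effect and are calculated by Litchfield–Wilcoxon.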

Mus musculus [17] = experiment: Ataxia or neurological deficit was measured as horizontal screen test(HS) in mice at the highest dose of 300 mg/kg; NA means Not active; assay type: functional, organism-based; parameters: dose 300 mg/kg
Mus musculus [18] = experiment: Antagonistic activity against MES-induced seizures after oral administration to mice; assay type: functional; how it was run: as §2
Mus musculus [19] = experiment: Effect on Hexobarbitol-Induced sleeping time in mice at a dose of 15.2 mg/kg peroral administration; assay type: functional; settings: route oral
How it was run: (§4)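 Groups of 10 fasted mice dosed orally in 5% acacia/water. Hexobarbital 100 mg/kg ip, solubilized with stoichiometric NaOH, given 1.0 h later. Duration of loss of righting reflex to the nearest minute. Mean ± SEM, percent increase over hexobarbital control, p < 0.05 significance.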

Mus musculus [20] = experiment: Effect on Hexobarbitol-Induced sleeping time in mice at a dose of 3.8 mg/kg peroral administration; assay type: functional; settings: route oral; how it was run: as §4
Mus musculus [21] = experiment: Effect on Hexobarbitol-Induced sleeping time in mice at a dose of 30.4 mg/kg peroral administration; assay type: functional; settings: route oral; how it was run: as §4
Mus musculus [22] = experiment: Effect on Hexobarbitol-Induced sleeping time in mice at a dose of 7.6 mg/kg peroral administration; assay type: functional; settings: route oral; how it was run: as §4

Row | SMILES | Concentration (Mus musculus [1]) [ng/mL] | Concentration (Mus musculus [2]) [ng/mL] | Concentration (Mus musculus [3]) [ng/mL] | ED50 (Mus musculus [4]) [mg/kg] | ED50 (Mus musculus [5]) [mg/kg] | TPE (Mus musculus [6]) [h] | further results
1 | CC(=O)Nc1ccc(C(=O)Nc2c(C)cccc2C)cc1C | 91 | 79 | 97 | 4.5 | 56 | 1 | 
2 | Cc1cc(C(=O)Nc2c(C)cccc2C)cc(C)c1N | 1060 | 1480 | 1160 |  | 64 | 1 | ED50 (Mus musculus [7]): 5.6 mg/kg
3 | CC(=O)Nc1c(C)cc(C(=O)Nc2c(C)cccc2C)cc1C |  |  |  | 170 |  | 2 | ED50 (Mus musculus [8]): inactive
4 | Cc1cccc(C)c1NC(=O)c1ccc(N)cc1 [AMELTOLIDE] | 656 | 1090 | 893 | 1.7 | 23 | 0.5 | Concentration (Mus musculus [9]): 394 ng/mL; Concentration (Mus musculus [10]): 299 ng/mL; Sleeping time (Mus musculus [11]): 59.6 min; Sleeping time (Mus musculus [12]): 67.9 min; Sleeping time (Mus musculus [13]): 76.4 min; Sleeping time (Mus musculus [14]): 69.3 min; Sleeping time (Mus musculus [15]): 75 min; PI [16]: 13
5 | CC(=O)Nc1ccc(C(=O)Nc2c(C)cccc2C)cc1 | 545 | 412 | 587 | 3.8 |  | 2 | Concentration (Mus musculus [9]): 425 ng/mL; Concentration (Mus musculus [10]): 225 ng/mL; ED50 (Mus musculus [17]): inactive
6 | Cc1cc(C(=O)Nc2c(C)cccc2C)ccc1N |  |  |  |  | 84 | 1 | ED50 (Mus musculus [18]): 3.5 mg/kg; Sleeping time (Mus musculus [11]): 66.4 min; Sleeping time (Mus musculus [19]): 85.5 min; Sleeping time (Mus musculus [20]): 85.6 min; Sleeping time (Mus musculus [21]): 133.8 min; Sleeping time (Mus musculus [22]): 97.9 min
7 | O=C1NC(=O)C(c2ccccc2)(c2ccccc2)N1 [PHENYTOIN] |  |  |  | 9.4 | 210 | 1 | 
